The record followed here is ChEMBL document CHEMBL2346575, “Potential CRF1R PET imaging agents: 1-fluoroalkylsubstituted 5-halo-3-(arylamino)pyrazin-2(1H)-ones” (Bioorg Med Chem Lett, 2013).

Data set [1] is described as follows: Lipophilicity, log D of the compound in octanol-phosphate buffer at pH 7.4 after 30 to 40 mins by shake flask method. The class given is physicochemical. The procedure, abridged: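 Phosphate buffer (25 mM, pH ~7.4) and octanol were pre-saturated overnight. Sample (1.0 mg) in 1 mL octanol added to 50 mL octanol-saturated buffer, shaken hard 30–40 min, then left until the layers separated. Each phase analyzed twice by HPLC.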

In data set [2] the target is T1, Corticotropin-releasing factor receptor 1 (Rattus norvegicus, UniProt P35353).
T1 sequence (P35353 whole entry): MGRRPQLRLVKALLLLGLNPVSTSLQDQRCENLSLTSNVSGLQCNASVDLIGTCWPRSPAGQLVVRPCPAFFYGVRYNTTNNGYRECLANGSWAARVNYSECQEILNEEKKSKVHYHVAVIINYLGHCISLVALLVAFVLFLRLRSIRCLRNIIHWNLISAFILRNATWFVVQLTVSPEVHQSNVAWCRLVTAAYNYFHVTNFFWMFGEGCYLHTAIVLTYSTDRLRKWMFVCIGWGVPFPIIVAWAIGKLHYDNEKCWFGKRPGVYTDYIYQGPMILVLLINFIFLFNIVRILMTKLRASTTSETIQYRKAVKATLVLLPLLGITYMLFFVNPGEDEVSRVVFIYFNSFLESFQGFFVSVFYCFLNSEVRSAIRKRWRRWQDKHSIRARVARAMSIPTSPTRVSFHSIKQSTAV
Nature of the data set: Displacement of [125I]-o-CRF from CRF1 receptor in rat frontal cortex homogenate after 2 hrs by gamma counting. The format is tissue-based. The procedure, abridged: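 Rat frontal cortex, thawed in 50 mM HEPES (pH 7.0 at 23 °C) with 10 mM MgCl2, 2 mM EGTA and protease inhibitors, then homogenized, spun twice at 32,000×g for 30 min and stored at -70 °C. Membranes (25 µg/well) incubated with 150 pM 125I-o-CRF and test drug, 2 h at 21 °C. Filtered on PEI-treated GF/B, washed with cold PBS/0.01% Triton X-100. Nonspecific binding with 1 µM DMP696.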
A general note: Loss of bound radioactivity is the signal in a displacement assay; it reports binding, not function.

Data set [3] can be described thus: Metabolic stability in baboon after 9 mins. The class given is ADME, organism-based, Papio. The following applies: in vivo, read-out: Stability.
Another data set concerns Cortex. Put plainly: Drug uptake in rat cortex after 30 mins. The class given is ADME, tissue-based. The following applies: in vivo, 0.5 h.
The next data set deals with Cerebellum. Nature of the data set: Drug uptake in rat cerebellum after 30 mins. The class given is ADME, tissue-based. To be noted: in vivo, 0.5 h.
A short description of data set [4]: Metabolic stability in baboon after 13 mins. The class given is ADME, organism-based, Papio. To be noted: in vivo, read-out: Stability.
Data set [5] is described as follows: Drug uptake in rat pituitary gland. To be noted: in vivo. The format is ADME, tissue-based.

As to `COc1nc(Cl)nc(C)c1Nc1nc(Cl)cn([C@@H](COCCF)C2CC2)c1=O`, the logD in data set [1] was 3.3. In data set [2], this compound registered an IC50 of 19 nM.
For `COc1cc(Cl)c(Nc2nc(Cl)cn([C@@H](COCCF)C3CC3)c2=O)c(Cl)c1` the same measures were 4 and 0.6 nM.
Regarding `CCCN(CCC)c1cc(C)nc2c(-c3ccc(N(C)[11CH3])nc3)c(C)nn12`, the remaining at 0.15 h in data set [3] turned out to be 50%.
On to `COCCN(CCOC)c1nc(C)nc2c(-c3ccc([76Br])cc3Cl)c(C)nn12`, for which the Drug uptake stood at 0.32 % ID/g in the data set with Cortex and 0.29 % ID/g in the data set on Cerebellum.
Turning to `COc1nc(C)c(Nc2nc(C)cn([C@@H](CF)C3CC3)c2=O)cc1C`, the log distribution coefficient (logD) in data set [1] was found to be 4.1. Also, in data set [2], the IC50 amounted to 4.7 nM.
On to `COCCN(CCO[11CH3])c1cc(C)nc2c(-c3ccc(N(C)C)nc3)c(C)nn12` [[11C]DMP696], for which, in data set [4], the remaining at 13 min was 50%.
`COc1cc(Cl)c(Nc2nc(C#N)cn([C@@H](COCCF)C3CC3)c2=O)c(Cl)c1`: the logD in data set [1] amounted to 3.4. In data set [2], the IC50 was found to be 7.7 nM.
The like results for `COc1cc(C)c(Nc2nc(C)cn([C@@H](CF)C3CC3)c2=O)cc1C` were, in that order, 4.2 and 0.61 nM.
The like results for `COc1cc(C)c(Nc2nc(Cl)cn([C@@H](CF)C3CC3)c2=O)cc1C` were, in that order, 4.5 and 1.1 nM.
The like results for `COc1cc(Cl)c(Nc2nc(Br)cn([C@@H](COCCF)C3CC3)c2=O)c(Cl)c1` were, in that order, 4.1 and 0.46 nM.
Turning to `COc1nc(Cl)nc(C)c1Nc1nc(Br)cn([C@@H](COCCF)C2CC2)c1=O`, the logD in data set [1] is 3.4. Also, in data set [2], the IC50 amounted to 14 nM.
For the compound `CCN(CCCC[18F])c1nc(C)nc2c1c(C)cn2-c1c(C)cc(C)cc1C` [[18F]FBPPA], in data set [5], the Drug uptake worked out at 5.59%.
`COc1cc(C)c(Nc2nc(Cl)cn([C@@H](COCCF)C3CC3)c2=O)cc1C`: the logD in data set [1] worked out at 4.6. In data set [2], this compound returned an IC50 of 0.46 nM.
`N#Cc1cc(F)c(Nc2nc(Cl)cn([C@@H](COCCF)C3CC3)c2=O)cc1F` showed a logD in data set [1] of 4.6. The compound also yielded an IC50 in data set [2] of over 1000 nM.
The like results for `Cc1cc(C#N)cc(Cl)c1Nc1nc(Cl)cn([C@@H](COCCF)C2CC2)c1=O` were, in that order, 3.7 and 4.5 nM.
For `COc1nc(C)c(Nc2nc(Cl)cn(C(CCF)C3CC3)c2=O)c(OC)n1` (racemic), the logD in data set [1] was determined as 2.9. Moreover, in data set [2], the IC50 was 53 nM.
For `Cc1cc(C#N)cc(C)c1Nc1nc(Cl)cn([C@@H](COCCF)C2CC2)c1=O` the same measures were 3.4 and 7.4 nM.
The like results for `COc1cc(Cl)c2c(c1)CCN2c1nc(Cl)cn([C@@H](COCCF)C2CC2)c1=O` were, in that order, 4 and 3.2 nM.
With `N#Cc1cc(Cl)c(Nc2nc(Cl)cn([C@@H](COCCF)C3CC3)c2=O)c(Cl)c1`, the logD in data set [1] was determined as 3.6. Moreover, in data set [2], the IC50 was determined as 5 nM.

Broadly, the logD is the decadic logarithm of the distribution of all forms, ionised or not, between an organic phase and buffer at a given pH. Low values mean a more hydrophilic compound, high ones a more lipophilic compound. What is called IC50 is the concentration that inhibits the measured activity by half. A higher IC50 goes with weaker potency.
